Experimental data as given in PMC4304654 (Bioorganic & medicinal chemistry, 2012).
Values after ≈ are worked out from the molar mass of the structure shown.

What was measured:
[1] = Aqueous solubility in the sodium acetate buffer of the fibrillization assay; format: physicochemical
[2] = target: K18 tau fragment (amino acids 244–369) bearing the P301L mutation (K18PL) (Homo sapiens, UniProt P10636, P618L); test: Heparin-induced K18PL tau fibrillization, thioflavin-T; format: biochemical
Summary of the method: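 Heparin-induced fibrillization of the P301L K18 tau fragment (residues 244–369) in sodium acetate buffer, with test compound at a range of concentrations, each in triplicate. Read-out is thioflavin-T fluorescence of cross-beta fibrils. IC50 comes from a sigmoidal fit of the concentration-response, from one curve fit or the mean of 2 or more separate analyses. Maximal % inhibition is also reported.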

[3] = Brain and plasma levels 1 h after i.p. administration of 5 mg/kg; format: in vivo, B6C3F1 mice; conditions: mice
Summary of the method: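 Mice got a single i.p. 5 mg/kg dose of test compound and were sacrificed 1 h later. Perfused brain hemispheres were sonicated in 10 mM ammonium acetate, pH 5.7 (50% w/v). Plasma came from EDTA-treated blood spun 10 min at 4500g, 4 °C. Samples were acetonitrile-precipitated and spun at 15000g. Supernatants went to LC-MS/MS (MRM, C18, 35 °C) and were quantified against matrix-matched linear standard curves.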

Chain of K18 tau fragment (amino acids 244–369) bearing the P301L mutation (K18PL) (P10636 561-686 P618L): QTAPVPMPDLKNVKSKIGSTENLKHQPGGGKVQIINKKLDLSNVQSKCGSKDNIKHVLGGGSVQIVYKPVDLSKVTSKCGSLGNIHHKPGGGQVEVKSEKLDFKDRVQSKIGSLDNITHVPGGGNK

solubility [1] | Compound | further results
> 200 µM | CC(C)n1nc(-c2ccccc2)c2csc(N)c2c1=O [Compound 65, 7-Amino-2-isopropyl-4-phenylthieno[3,4-d]pyridazin-1(2H)-one] | 
80 µM (≈ 23.3 µg/mL) | Cc1nn(-c2ccc(Cl)cc2)c(=O)c2c(N)scc12 [Compound 63, 7-Amino-2-(4-chlorophenyl)-4-methylthieno[3,4-d]pyridazin-1(2H)-one] | 
32 µM (≈ 11.6 µg/mL) | CC(C)NC(=O)c1nn(-c2cccc(Cl)c2)c(=O)c2c(N)scc12 [Compound 46, 5-Amino-3-(3-chlorophenyl)-N-isopropyl-4-oxo-3,4-dihydrothieno[3,4-d]pyridazine-1-carboxamide] | 
> 200 µM | CCOC(=O)c1c(C(=O)c2ccccc2)csc1N [Compound 54, Ethyl 2-amino-4-benzoylthiophene-3-carboxylate] | 
80 µM (≈ 29.1 µg/mL) | CCOC(=O)c1nn(-c2ccc(Cl)cc2)c(=O)c2c(NC)scc12 [Compound 66, Ethyl 3-(4-chlorophenyl)-5-(methylamino)-4-oxo-3,4-dihydrothieno[3,4-d]pyridazine-1-carboxylate] | 
> 200 µM | CCOC(=O)c1nn(-c2ccc(Cl)cc2)c(=O)c2c1C(O)NC2=O (stereo not shown) [Compound 69, Ethyl 2-(4-chlorophenyl)-5-hydroxy-1,7-dioxo-2,5,6,7-tetrahydro-1H-pyrrolo[3,4-d]pyridazine-4-carboxylate] | 
> 200 µM | Cc1nn(-c2ccccn2)c(=O)c2c(N)scc12 [Compound 60, 7-Amino-4-methyl-2-(pyridin-2-yl)thieno[3,4-d]pyridazin-1(2H)-one] | 
80 µM (≈ 28.9 µg/mL) | Nc1scc2c(C(=O)NC3CC3)nn(-c3ccccc3Cl)c(=O)c12 [Compound 45, 5-Amino-3-(2-chlorophenyl)-N-cyclopropyl-4-oxo-3,4-dihydrothieno[3,4-d]pyridazine-1-carboxamide] | 
> 200 µM | Nc1scc2c(C(=O)O)nn(-c3ccccc3Cl)c(=O)c12 [Compound 35, 5-Amino-3-(2-chlorophenyl)-4-oxo-3,4-dihydrothieno[3,4-d]pyridazine-1-carboxylic acid] | 
80 µM (≈ 29.5 µg/mL) | CC(C)c1ccc(-n2nc(C(=O)NC3CC3)c3csc(N)c3c2=O)cc1 [Compound 50, 5-Amino-N-cyclopropyl-3-(4-isopropylphenyl)-4-oxo-3,4-dihydrothieno[3,4-d]pyridazine-1-carboxamide] | 
80 µM (≈ 33 µg/mL) | CC(C)NC(=O)c1nn(-c2ccc(OC(F)(F)F)cc2)c(=O)c2c(N)scc12 [Compound 48, 5-Amino-N-isopropyl-4-oxo-3-(4-(trifluoromethoxy)-phenyl)-3,4-dihydrothieno[3,4-d]pyridazine-1-carboxamide] | 
32 µM (≈ 11.4 µg/mL) | CCOC(=O)c1nn(-c2ccc(C(C)C)cc2)c(=O)c2c(N)scc12 [Compound 33, Ethyl 5-amino-3-(4-isopropylphenyl)-4-oxo-3,4-dihydrothieno[3,4-d]pyridazine-1-carboxylate] | 
> 200 µM | Cc1nn(-c2cccnc2)c(=O)c2c(N)scc12 [Compound 61, 7-Amino-4-methyl-2-(pyridin-3-yl)thieno[3,4-d]pyridazin-1(2H)-one] | 
> 200 µM | O=C(O)c1nn(-c2ccc(F)cc2)c(=O)c2c1CSC2=O [Compound 70, 3-(4-Fluorophenyl)-4,5-dioxo-3,4,5,7-tetrahydrothieno[3,4-d]pyridazine-1-carboxylic acid] | Inhibition in the K18PL fibrillization assay [2]: near full inhibition
> 200 µM | Nc1scc2c(C(=O)O)nn(-c3ccc(C(F)(F)F)cc3)c(=O)c12 [Compound 38, 5-Amino-4-oxo-3-(4-(trifluoromethyl)phenyl)-3,4-dihydrothieno[3,4-d]pyridazine-1-carboxylic acid] | 
> 200 µM | Cc1nn(C2CCCCC2)c(=O)c2c(N)scc12 [Compound 59, 7-Amino-2-cyclohexyl-4-methylthieno[3,4-d]pyridazin-1(2H)-one] | 
> 200 µM | Cc1nn(C)c(=O)c2c(N)scc12 [Compound 56, 7-Amino-2,4-dimethylthieno[3,4-d]pyridazin-1(2H)-one] | Inhibition in the K18PL fibrillization assay [2]: near full inhibition; Brain level ([3]; 1 h after 5 mg/kg i.p.): BLD ^d
12.8 µM (≈ 4.24 µg/mL) | CCOC(=O)c1nn(-c2ccc(O)cc2)c(=O)c2c(N)scc12 [Compound 32, Ethyl 5-amino-3-(4-hydroxyphenyl)-4-oxo-3,4-dihydrothieno[3,4-d]pyridazine-1-carboxylate] | 

solubility [1] | Compound | further results
12.8 µM (≈ 4.48 µg/mL) | CCOC(=O)c1nn(-c2ccccc2Cl)c(=O)c2c(N)scc12 [Compound 27, Ethyl 5-amino-3-(2-chlorophenyl)-4-oxo-3,4-dihydrothieno-[3,4-d]pyridazine-1-carboxylate] | 
80 µM (≈ 17.9 µg/mL) | Cc1nn(C(C)C)c(=O)c2c(N)scc12 [Compound 57, 7-Amino-2-isopropyl-4-methylthieno[3,4-d]pyridazin-1(2H)-one] | 
32 µM (≈ 12.3 µg/mL) | CCOC(=O)c1nn(-c2ccc(Cl)cc2)c(=O)c2c(N)sc(Cl)c12 [Compound 67, Ethyl 5-amino-7-chloro-3-(4-chlorophenyl)-4-oxo-3,4-dihydrothieno[3,4-d]pyridazine-1-carboxylate] | Inhibition in the K18PL fibrillization assay [2]: near full inhibition
12.8 µM (≈ 5.11 µg/mL) | CCOC(=O)c1nn(-c2ccc(OC(F)(F)F)cc2)c(=O)c2c(N)scc12 [Compound 31, Ethyl 5-amino-4-oxo-3-(4-(trifluoromethoxy)phenyl)-3,4-dihydrothieno[3,4-d]pyridazine-1-carboxylate] | 
> 200 µM | Nc1scc2c(C(=O)O)nn(-c3ccc(OC(F)(F)F)cc3)c(=O)c12 [Compound 39, 5-Amino-4-oxo-3-(4-(trifluoromethoxy)phenyl)-3,4-dihydrothieno[3,4-d]pyridazine-1-carboxylic acid] | 
32 µM (≈ 10.3 µg/mL) | Nc1scc2c(C(=O)O)nn(-c3cccc(Cl)c3)c(=O)c12 [Compound 36, 5-Amino-3-(3-chlorophenyl)-4-oxo-3,4-dihydrothieno[3,4-d]pyridazine-1-carboxylic acid] | 
> 200 µM | Nc1scc2c(-c3ccccc3)nn(CC(F)(F)F)c(=O)c12 [Compound 64, 7-Amino-4-phenyl-2-(2,2,2-trifluoroethyl)thieno[3,4-d]pyridazin-1(2H)-one] | 
12.8 µM (≈ 5.49 µg/mL) | CCOC(=O)c1nn(-c2ccc(Cl)cc2)c(=O)c2c(N)sc(Br)c12 [Compound 68, Ethyl 5-amino-7-bromo-3-(4-chlorophenyl)-4-oxo-3,4-dihydrothieno[3,4-d]pyridazine-1-carboxylate] | Inhibition in the K18PL fibrillization assay [2]: near full inhibition
> 200 µM | Cc1nn(CC(F)(F)F)c(=O)c2c(N)scc12 [Compound 58, 7-Amino-4-methyl-2-(2,2,2-trifluoroethyl)thieno[3,4-d]pyridazin-1(2H)-one] | 
32 µM (≈ 12.3 µg/mL) | CCOC(=O)c1nn(-c2ccc(C(F)(F)F)cc2)c(=O)c2c(N)scc12 [Compound 30, Ethyl 5-amino-4-oxo-3-(4-(trifluoromethyl)phenyl)-3,4-dihydrothieno[3,4-d]pyridazine-1-carboxylate] | 
> 200 µM | Cc1n[nH]c(=O)c2c(N)scc12 [Compound 55, 7-Amino-4-methylthieno[3,4-d]pyridazin-1(2H)-one] | Inhibition in the K18PL fibrillization assay [2]: near full inhibition; Plasma levels 1 h after dosing ([3]; 5 mg/kg i.p.): low plasma levels; Brain level ([3]; 1 h after 5 mg/kg i.p.): BLD ^d; Plasma level ([3]; 1 h after 5 mg/kg i.p.): BLD ^d
 | CC(C)NC(=O)c1nn(-c2ccc(Cl)cc2)c(=O)c2c1CSC2=O [Compound 72, 3-(4-Chlorophenyl)-N-isopropyl-4,5-dioxo-3,4,5,7-tetrahydrothieno[3,4-d]pyridazine-1-carboxamide] | Inhibition in the K18PL fibrillization assay [2]: near full inhibition; Brain penetration ([3]; 1 h after 5 mg/kg i.p.): not brain-penetrant
32 µM (≈ 11.2 µg/mL) | CCOC(=O)c1nn(-c2cccc(Cl)c2)c(=O)c2c(N)scc12 [Compound 28, Ethyl 5-amino-3-(3-chlorophenyl)-4-oxo-3,4-dihydrothieno-[3,4-d]pyridazine-1-carboxylate] | 
> 200 µM | Nc1scc2c(C(=O)O)nn(-c3ccc(F)cc3)c(=O)c12 [Compound 34, 5-Amino-3-(4-fluorophenyl)-4-oxo-3,4-dihydrothieno[3,4-d]pyridazine-1-carboxylic acid] | 
80 µM (≈ 31.6 µg/mL) | Nc1scc2c(C(=O)NC3CC3)nn(-c3ccc(C(F)(F)F)cc3)c(=O)c12 [Compound 47, 5-Amino-N-cyclopropyl-4-oxo-3-(4-(trifluoromethyl)-phenyl)-3,4-dihydrothieno[3,4-d]pyridazine-1-carboxamide] | 
> 200 µM | CC(C)NC(=O)c1nn(-c2ccc(O)cc2)c(=O)c2c(N)scc12 [Compound 49, 5-Amino-3-(4-hydroxyphenyl)-N-isopropyl-4-oxo-3,4-dihydrothieno[3,4-d]pyridazine-1-carboxamide] | 
> 200 µM | Nc1scc2c(C(=O)O)nn(-c3ccc(O)cc3)c(=O)c12 [Compound 40, 5-Amino-3-(4-hydroxyphenyl)-4-oxo-3,4-dihydrothieno[3,4-d]pyridazine-1-carboxylic acid] | 
> 200 µM | CCOC(=O)c1nn(-c2ccc(F)cc2)c(=O)c2c(N)scc12 [Compound 26, Ethyl 5-amino-3-(4-fluorophenyl)-4-oxo-3,4-dihydrothieno[3,4-d]pyridazine-1-carboxylate] | 
